This is an account of results in PubChem BioAssay.

Unmarked numbers belong to inactive results. Inconclusive results are not listed. Active and inactive are the calls of the source.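 Rule for the calls, unless noted: active = growth inhibition above 25% in both replicates, a cutoff set 3 SD above the mean; inconclusive = above 25% in only one replicate; inactive = the rest.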

The nature of assay [1]: OD615 S. cerevisiae growth inhibition, permissive medium, pilot counter-assay, permissive growth control for S. cerevisiae lifespan shortening project (AID 705). Particulars: OD615, 24 h, at 10 µM, stronger effect = higher value. Put shortly: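 assay system = Saccharomyces cerevisiae strain carrying genetically modified DeaD replicative-lifespan system | medium = SC raffinose/galactose permissive medium | dosing = 10 µM single dose, 0.25% DMSO | schedule = 24 h compound exposure at 30 °C after 4 h pre-growth | measured by = OD at 615 nm | read-out basis = growth inhibition from lowered OD615 after 24 h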

Assay [2] in a line: Restrictive medium S. cerevisiae growth inhibition, OD615, pilot screen of yeast lifespan reduction project, restrictive growth control (AID 706;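 active = growth inhibition above a set limit, 3 SD over mean compound inhibition, in both replicates, cut at about 43% in these data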). The note with it: OD615, 48 h, at 10 µM, stronger effect = higher value. In a few lines: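 Buffer or medium: CSMM-D glucose medium. Material: genetically modified Saccharomyces cerevisiae, DeaD replicative lifespan assay strain. Times: 48 h compound exposure at 30 °C. Measured by: optical density at 615 nm.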

Assay [3] in a line: viability gain of MRP-1-high H69AR cells under doxorubicin, pilot screen, MRP-1 activator project, CellTiter-Glo, duplicate (AID 807;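 active = viability increase at or above a cutoff of the median across tested compounds plus 3 SD, cut at about 8.5% in these data, passing the limit was not always enough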;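 note: compound pretreatment 18-22 h then 72 h combined with doxorubicin; 0% = doxorubicin alone and 100% = vehicle without doxorubicin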). The note with it: H69AR viability with doxorubicin, CellTiter-Glo luminescence; at 10 µM; stronger effect = higher value. In general terms: ATP-based viability assays read luminescence as a measure of living cells.
Assay [4] is described as follows: growth suppression of beta-catenin knockout HCT116, pilot screen, human colon tumor cells (AID 823;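 active = cell viability at or below a set limit in both duplicate runs, the limit being the all-compound median minus 4 SD, cut at about 23% in these data, passing the limit was not always enough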;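 note: 0% = wells killed by 20 µM Hyamine and 100% = untreated DMSO cell wells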). The note with it: CellTiter-Glo, 60 h, at 10 µM, stronger effect = lower value.
Assay [5] in a line: growth suppression of PTEN-deleted HCT116, pilot screen, cell-based, HCT116 clonal line, CellTiter-Glo (AID 824;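 active = viability at or below 27.92% in each of two runs, the all-compound median minus 4 SD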;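 note: 0% = 20 µM Hyamine control and 100% = vehicle cell control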). Particulars: 60 h, at 10 µM, stronger effect = lower value.
The nature of assay [6]: inhibitors of the yeast RAM network, pilot screen, dse1pr::URA3 reporter, 5-FOA selection (AID 869;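 active = inhibition over a set limit, the all-compound mean plus 3 SD, in both replicate runs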;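 note: 0% = DMSO wells with no growth and 100% = 10 µM 1-NA-PP1 with full growth; RAM network block rescues cells from 5-FOA so hits raise OD615 growth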). Particulars: S. cerevisiae dse1pr::URA3 5-FOA growth, OD615, 2 d; at 10 µM; stronger effect = higher value; strain carries analog-sensitive mutant Cbk1 kinase.
The nature of assay [7]: RAM signaling pathway blockade in yeast – S. cerevisiae, Pdr1DBD-CYC8 efflux-inhibited sensitized strain, primary screen (AID 1298;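 active = RAM network inhibition above 8.4% in each of two replicates, 3 SD over the compound average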;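 note: 0% = DMSO untreated cells without growth and 100% = 10 µM 1-NA-PP1 full growth; higher means more yeast growth rescued from 5-FOA killing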). The note with it: S. cerevisiae cbk1-as DSE1-URA3 strain, 5-FOA growth OD615, 2 d; at 50 µM; stronger effect = higher value.

Usually viability stands for a read-out of living cells in per cent, often relative to untreated cells. In general, inhibition refers to the percentage by which the read-out fell short of the control. Regarding `CCOC(=O)N1CCC(N2CC34C=CC(O3)C(C(=O)Nc3ccc(F)cc3)C4C2=O)CC1` (stereo unspecified), the values for the growth inhibition in assay [1] and in assay [2] were -4.45% and -3.7%, respectively. Also, the viability increase in assay [3] is 1.43%. Further, the viability is 105% in assay [4] and 101% in assay [5]. Also, the inhibition in assay [6] is 0.885%. In assay [7], the RAM network inhibition was 6.68%.

Turning to `Nc1nc(SCC(=O)OCc2ccccc2)[nH]c(=O)c1NC(=O)c1ccco1`, the growth inhibition is -8.4% in assay [1] and -11.7% in assay [2]. For the same compound, the viability increase in assay [3] is -1.48%. The viability in assay [4] was 101%; in assay [5], 98.7%. The inhibition in assay [6] was 1.36%. The RAM network inhibition in assay [7] is -0.54%.

`Cc1ccc(-n2nnc3c(=O)n(CC(=O)OCc4ccccc4)cnc32)cc1`: the growth inhibition is -3.74% in assay [1] and -5.4% in assay [2]. In assay [3], the viability increase was -2.06%. Moreover, the viability was 92.6% in assay [4] and 91.1% in assay [5]. In addition, the inhibition in assay [6] was 2.02%. In addition, the RAM network inhibition in assay [7] is 6.18%.

For the compound `CCOC(=O)N1CCN(C(=O)C2CCCN(Cc3nc(-c4ccc(Cl)cc4)oc3C)C2)CC1` (stereo unspecified), the figures for the growth inhibition in assay [1] and in assay [2] were 2.57% and -13.2%, respectively. Also, in assay [3], the viability increase is -4.13%. Also, the results for the viability in assay [4] and in assay [5] were 37.9% and 46.5%, respectively. Also, the inhibition in assay [6] was 0.12%. Also, the RAM network inhibition in assay [7] is 3.55%.

In the case of `CCCNS(=O)(=O)c1cccc2cccnc12`, the growth inhibition is -6.87% in assay [1] and 6.17% in assay [2]. Also, the viability increase in assay [3] was -1.58%. For the same compound, the viability in assay [4] is 101%; in assay [5], 96.5%. Moreover, the inhibition in assay [6] is 1.89%. Also, in assay [7], the RAM network inhibition is 0.72%.

With `COc1ccc(-c2nc(C#N)c(NCCCN3CCOCC3)o2)cc1`, the growth inhibition in assay [1] is 0.22%; in assay [2], -5.34%. Moreover, the viability increase in assay [3] was -0.09%. For the same compound, the viability was 103% in assay [4] and 94% in assay [5]. Further, the inhibition in assay [6] is 1.28%. Also, in assay [7], the RAM network inhibition is 0.89%.

For `CC(=O)N1CCc2cc(C(=O)CN3CCCN(Cc4ccc(F)cc4)C3)ccc21`, the growth inhibition in assay [1] is 4.55%; in assay [2], 9.21%. The viability increase in assay [3] was -1.12%. For the same compound, the viability in assay [4] is 102%; in assay [5], 95.8%. Besides, in assay [6], the inhibition was 1.48%. Besides, in assay [7], the RAM network inhibition was 2.92%.

As to `CC(C)(C)c1ccc(S(=O)(=O)N2CCN(CCC#N)CC2)cc1`, the growth inhibition in assay [1] was -8.29%; in assay [2], -2.35%. In addition, the viability increase in assay [3] was -2.4%. In addition, the viability is 100% in assay [4] and 96.3% in assay [5]. For the same compound, the inhibition in assay [6] was 0.88%. Further, in assay [7], the RAM network inhibition was 4.27%.

Turning to `CCOc1ccc(-c2nnc3n2N=C(c2ccc(OC)cc2)CS3)cc1`, the growth inhibition in assay [1] was -2.4%; in assay [2] it was -3.84%. For the same compound, the viability increase in assay [3] was -5.29%. The viability in assay [4] is 84%; in assay [5] it was 82%. The inhibition in assay [6] was 1.72%. Also, in assay [7], the RAM network inhibition was 5.3%.

For `O=c1cc(N2CCN(c3ccccc3)CC2)[nH]c(=O)n1Cc1ccc(F)cc1`, the growth inhibition in assay [1] was 6.47%; in assay [2], -4.22%. Besides, the viability increase in assay [3] is 0.72%. Besides, the results for the viability in assay [4] and in assay [5] were 89.6% and 80.9%, respectively. Moreover, the inhibition in assay [6] was 2.68%. Moreover, in assay [7], the RAM network inhibition is 3.61%.

On to `COc1ccc(NC(=O)c2cnn3c(C(F)(F)F)cc(-c4ccco4)nc23)cc1OC`, for which the growth inhibition in assay [1] was -11.5%; in assay [2] it was -12.4%. The viability increase in assay [3] is -0.73%. Further, the viability in assay [4] is 96.5%; in assay [5], 93%. The inhibition in assay [6] is 1.89%. In addition, the RAM network inhibition in assay [7] is 2.09%.

As for `O/N=C1/CCc2cccc3cccc1c23`, the figures for the growth inhibition in assay [1] and in assay [2] were -11.1% and 0.79%, respectively. Also, in assay [3], the viability increase was -3.93%. Moreover, the viability is 96.1% in assay [4] and 103% in assay [5]. In assay [6], the inhibition is 2.06%. For the same compound, the RAM network inhibition in assay [7] was -0.11%.

Regarding `Cc1c(C(=O)OC2CCCC2)[nH]c2c1C(=O)CC(c1ccco1)C2` (stereo unspecified), the growth inhibition in assay [1] is -6.06%; in assay [2], -12.3%. The viability increase in assay [3] was -5.41%. For the same compound, the viability in assay [4] was 15.4% (active); in assay [5] it was 17.7% (active). Moreover, the inhibition in assay [6] was 1.86%. The RAM network inhibition in assay [7] is 0.11%.

On to `CCCCC(=O)Nc1ccc(Br)cc1C(=O)O`, for which the growth inhibition in assay [1] is 5.08%; in assay [2], -10.9%. Also, the viability increase in assay [3] was 0.11%. Further, the viability in assay [4] is 89.9%; in assay [5], 97.8%. Besides, the inhibition in assay [6] is 1.95%. In assay [7], the RAM network inhibition is -1.59%.

Consider `Cc1ccc(-c2nc(C#N)c(N3CCCCC3)o2)cc1`, for which the growth inhibition in assay [1] is -4.44%; in assay [2], -6.95%. Further, the viability increase in assay [3] was -1.61%. Besides, the viability is 98% in assay [4] and 78.1% in assay [5]. Also, the inhibition in assay [6] is 1.51%. Further, in assay [7], the RAM network inhibition was 3.37%.

Take `Cn1c(=O)oc2cc(S(=O)(=O)N3CCCC(C(=O)N4CCc5ccccc5C4)C3)ccc21` (stereo unspecified): the growth inhibition in assay [1] was 1.16%; in assay [2], -8.79%. In addition, the viability increase in assay [3] is -2.62%. Also, the viability was 87.8% in assay [4] and 84.9% in assay [5]. For the same compound, the inhibition in assay [6] was 1.8%. Moreover, in assay [7], the RAM network inhibition was -0.89%.

Regarding `CC1=C(C(=O)N2CCOCC2)C(c2cccs2)NC(=O)N1` (stereo unspecified), the growth inhibition in assay [1] was 1.45%; in assay [2], -1.81%. Besides, the viability increase in assay [3] is -0.8%. Also, the viability is 99.8% in assay [4] and 99.9% in assay [5]. Besides, in assay [6], the inhibition was 1.26%. Further, the RAM network inhibition in assay [7] was 3.01%.

Regarding `CCOC(=O)c1c(C)oc2ccc(OC(=O)N3CCOCC3)cc12`, the results for the growth inhibition in assay [1] and in assay [2] were -16.1% and 0.815%, respectively. For the same compound, the viability increase in assay [3] was -1.36%. In addition, the viability is 93.8% in assay [4] and 89.6% in assay [5]. In assay [6], the inhibition was 0.115%. Moreover, the RAM network inhibition in assay [7] is 0.98%.
